Assay outcomes as filed in PubChem BioAssay.
This is a sample that favours compounds with a hit; in the whole collection about 12% have one here.
WT yeast gro inh = growth inhibition of WT strain, primary screen, mitochondrial fusion inhibitor project, WT and mutant strains, chemical genetic. mitochondrial fusion phenotypic screen. inhibition, % at 10 µM. 2.1% of 190,000 active. AID 1362, 2008; in the data active = inhibition above about 58%; tested in S. cerevisiae
L major viab = Leishmania major promastigote growth inhibition, primary screen. Leishmania major promastigotes, resazurin fluorescence viability. inhibition, % at 10 µM. 9% of 200,000 active; in the data active = inhibition above about 50%;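 also: promastigotes grown with compound for 44 hours at 28 °C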
ABCB1 block = ABCB1 efflux pump inhibitors, primary screen, cell-based, multiplex, flow cytometry, ABCG2 counter-screen. CCRF-Adr cells, JC-1 efflux. inhibition, % at 6.6 µM. 0.067% of 190,000 active. AID 1326, 2008; in the data active = inhibition above about 40%;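 also: 0% = vehicle and 100% = reference inhibitor; higher value means more JC-1 retained so stronger ABCB1 efflux block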
RAM network inh = inhibitors of the yeast RAM network, primary screen, dse1pr::URA3 reporter, 5-FOA selection; S. cerevisiae dse1pr::URA3 reporter, 5-FOA growth OD615, 2 d; analog-sensitive cbk1-as2 kinase mutant strain; inhibition, % at 50 µM; 1.8% of 190,000 active; AID 868, 2007;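 active = inhibition above a set limit, 3 SD over mean compound inhibition, cut at about 8.4% in these data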;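 also: 0% = DMSO-only wells with no growth and 100% = 10 µM 1-NA-PP1 full growth; inhibition rescues growth on 5-FOA so higher OD means more RAM inhibition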
ABCG2 block = ABCG2 efflux pump inhibitors, primary screen, multiplex with ABCB1, IgMXP3 cells, flow cytometry | 0.1% of 190,000 active | AID 1325, 2008 | inhibition, % at 6.6 µM | JC-1 efflux;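 active = inhibition above 80%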;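 also: 0% = DMSO and 100% = nicardipine control wells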
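System: two drug-resistant human cell lines, ABCG2 and ABCB1; controls: nicardipine high and DMSO low controls; times: 10 min exposure at 25 °C with rotation, no wash; detection: flow cytometry of retained JC-1 fluorescence; read-out basis: percent efflux inhibition, scaled nicardipine 100% to DMSO 0%; doses: one concentration, 6.6 µM final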
* hit, by the source's call; / = no result given.

SMILES	WT yeast gro inh	L major viab	ABCB1 block	RAM network inh	ABCG2 block
COCCn1nnnc1CN(CCc1ccccc1)Cc1cc2ccc(C)cc2[nH]c1=O	-15	100*	2	0	7
Cc1ccc(NS(=O)(=O)c2cccc(C(=O)O)c2)cc1S(=O)(=O)N1CCOCC1	-11	57*	0	0	-1
O=C(CSc1ccc(-c2ccco2)nn1)c1ccccc1	-16	12	0	6	5
CC1=C(C(=O)OCc2ccccc2)C(c2cccnc2)n2ncnc2N1 (stereo not given)	-11	3	3	1	-2
C=CCn1nc(-c2ccccc2)c(N2CCCCC2)cc1=O	0	5	1	0	5
CCC(=O)N1CCN(c2ccccc2NC(=O)c2ccc(-c3cccc([N+](=O)[O-])c3)o2)CC1	0	39	16	3	21
Cc1cccc(N(C(=O)c2nsc(Cl)c2Cl)C(C(=O)NC2CCCC2)c2ccc(O)cc2)c1C (stereo not given)	-7	98*	1	5	1
CCCCN1C2=C(C(=O)CCC2)C(c2ccc(Cl)c(Cl)c2)C2=C1c1ccccc1C2=O (stereo not given)	67*	5	1	6	4
CCOC(=O)C(C)(C)N(Cc1ccc(C)cc1)S(=O)(=O)c1ccc(Cl)c([N+](=O)[O-])c1	38	100*	1	9.8*	15
CC(C)N1CCN(Cc2ccc3c(c2)Cc2ccccc2-3)CC1CCO (stereo not given)	10	85*	0	1	1
O=C1C(NS(=O)(=O)c2ccc(Cl)cc2)=C(N2CCCCC2)C(=O)c2ccccc21	57	89*	1	0	2
CN(C)c1ccc(C2CC(c3cccc(NS(C)(=O)=O)c3)=NN2C(=O)c2ccccc2)cc1 (stereo not given)	5	60*	6	-1	3
CCOc1ccccc1C(=O)Nc1cc(Cl)ccc1O	60	79*	0	1	6
Cc1sc2nc(CN(C(=O)c3cccs3)C3CCCC3)[nH]c(=O)c2c1C	7	20	5	2	16
c1ccc(CCNc2nc3ccccc3s2)cc1	28	-7	0	0	5
O=C(Cn1c(=O)oc2cc(S(=O)(=O)N3CCCCCC3)ccc21)NC1CCCCC1	-13	-11	0	8.8*	1
COc1ccc(CCNC(=O)c2cc(-c3ccc(C)c(C)c3O)n[nH]2)cc1OC	8	93*	0	1	19
O=C(NC1(C(F)(F)F)NC(=O)N(c2ccccc2)C1=O)c1cccs1 (stereo not given)	-11	57*	0	1	1
COc1ccc(OCC(=O)NNc2c3ccccc3nc3ccccc23)cc1	64*	16	2	2	12
CCc1c(O)c(/C(C)=N\O)c(=O)n(-c2ccccc2)c1-c1ccccc1	-20	67*	0	5	-9
CN(C)c1nc(C=C(C#N)C#N)c(Cl)n1-c1ccc(F)cc1	-3	24	2	1	3
CCc1ccc([C@@H]2C[C@H]3CN(Cc4ccccc4OC)C(=O)[C@]34CCCN24)cc1	29	16	0	0	-1
COc1cc(CN2CCN(c3cccc(C)c3C)CC2)cc([N+](=O)[O-])c1O	8	71*	5	2	3
Cc1c(Cl)cccc1NC(=O)c1cccc(OC(F)F)c1	-30	99*	0	0	4
CCOC(=O)c1ccc(NC(=O)COc2ccc(CNC3CCCCC3)cc2OC)cc1	28	94*	2	0	1
SMILES	WT yeast gro inh	L major viab	ABCB1 block	RAM network inh	ABCG2 block
COc1cccc(C2CC(c3ccc(Cl)cc3)Nc3nc(N)nn32)c1 (stereo not given)	7	-9	-2	0	0
CCN1CCN(C(=S)Nc2ccc(Cl)cc2Cl)CC1	-3	-6	1	1	2
Cc1ccc(NC(=O)CSc2nnc(C)c(=O)[nH]2)cc1C	-14	-5	0	2	2
CCOc1ccc2c(c1)C(C)=CC(C)(C)N2C(=O)Nc1ccccc1	15	50*	1	4	10
O=C(Nc1c(Cl)ccc2nsnc12)c1cccnc1	7	-3	2	0	2
CCC(=O)NC(=S)Nc1ccc(N2CCN(C(=O)c3ccc(Cl)cc3)CC2)cc1	22	13	1	2	12
COC(=O)CSc1ccc(S(=O)(=O)N2CCCCCC2)cc1[N+](=O)[O-]	-7	10	1	1	3
O=C(CSc1ccccn1)C12CC3CC(CC(C3)C1)C2	3	15	2	2	20
Cc1nn2c(N3CCCC3)cc(C(C)C)nc2c1-c1ccccc1	23	87*	0	0	2
O=C(Oc1ccccc1/C=C\C(=O)c1cc2ccccc2o1)c1ccccc1	34	92*	1	8	4
Cc1ccc(-c2nc3cc(NS(=O)(=O)c4ccc(C)cc4)ccc3o2)cc1	73*	1	0	6	1
COc1ccc(OCC(O)CNC(=O)/C=C/c2cccc([N+](=O)[O-])c2)cc1 (stereo not given)	-10	5	0	1	4
Cc1cc(C)nc(NC(=S)Nc2ccc(Br)cc2Cl)c1	2	3	0	3	0
CS(=O)(=O)N(CC(=O)N1CCN(c2ccccc2)CC1)c1ccc(Cl)c(C(F)(F)F)c1	-3	89*	1	2	21
COc1ccc(C2SCCN2C(=S)Nc2cccc(Cl)c2)cc1 (stereo not given)	29	80*	-1	1	42
CCc1nn(CC(=O)NCCCN(CC)Cc2ccccc2)c(=O)c2cc3sccc3n12	0	55*	0	-1	3
C=CCc1ccccc1OCC(O)CN1CCN(c2ccc(C)cc2)CC1 (stereo not given)	36	69*	2	1	4
CNc1ccc(/C=C/C(=O)c2ccc3c(c2)OCCO3)cc1[N+](=O)[O-]	16	41	0	9.0*	-1
CC(=O)NC1CC2CCC(C1)N2Cc1ccc(C)cc1 (stereo not given)	-4	90*	1	-1	3
Cc1cc(C)nc(/N=C(\N)Nc2ccc(OCc3ccccc3)cc2)n1	14	100*	1	-1	1
O=C(O)c1ccc2nc(-c3ccccc3)c(-c3ccccc3)nc2c1	-4	29	0	6	6
COc1ccc(CC2(C)OC(c3ccncc3)=NN2C(C)=O)cc1 (stereo not given)	-9	-1	1	2	2
Fc1cccc(Cc2noc(CN3CCCCC3c3ccccn3)n2)c1 (stereo not given)	-5	-1	0	0	1
COc1ccc(-c2nc(N)n[nH]2)cc1OC	2	-1	0	0	1
O=S(=O)(c1ccccc1Cl)N1CCC(O)(c2ccc3c(c2)OCO3)CC1	19	3	1	3	11
